{"source": "ChEMBL document CHEMBL4680121", "about": "“Development of (4-methoxyphenyl)-1H-tetrazol-5-amine regioisomers as a new class of selective antitubercular agents” (Eur J Med Chem, 2020)", "type_in_all_cases": "functional", "key": {"[1]": {"test_system": "Mycobacterium tuberculosis", "assay": "Antitubercular activity against PAS/INH/EMB/RMP-resistant Mycobacterium tuberculosis Spec.210 assessed as inhibition of microbial growth incubated for 1 week by MABA method", "conditions": "Mycobacterium tuberculosis, 210, 168 h; time 1 weeks", "in_short": "(§1)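 Microplate Alamar Blue assay in Middlebrook 7H9 broth with 10% OADC. Inoculum from fresh LJ culture was adjusted to McFarland 1 and diluted 1:20. DMSO stocks were two-fold serially diluted to final 0.125–512 µg/ml, with growth and sterile controls. Plates ran 1 week at 37 °C, then Alamar blue was added for 24 h. MIC is the lowest concentration preventing the blue-to-pink change.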"}, "[2]": {"test_system": "Mycobacterium tuberculosis", "assay": "Antitubercular activity against INH-resistant Mycobacterium tuberculosis Spec.800 harboring InhA promoter mutation assessed as inhibition of microbial growth incubated for 1 week by MABA method", "conditions": "time 1 weeks", "in_short": "as §1"}, "[3]": {"test_system": "Mycobacterium tuberculosis", "assay": "Antitubercular activity against PAS/INH/EMB/RMP-resistant Mycobacterium tuberculosis Spec.210 assessed as fractional inhibitory concentration index in presence of 1/2 x MIC isoniazid incubated for 14 days by MABA method", "conditions": "time 14 day", "in_short": "(§2)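 Interaction analysis in Middlebrook 7H9 with 10% OADC. Combination MICs came from mixing the derivative (1 to 1/32 MIC) with the reference drug at 1/2 MIC, and the reverse, after 14 days at 37 °C with McFarland 1 inoculum. FICI was calculated from the combination MIC values and the MICs alone.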"}, "[4]": {"test_system": "Mycobacterium tuberculosis", "assay": "Antitubercular activity against PAS/INH/EMB/RMP-resistant Mycobacterium tuberculosis Spec.210 assessed as fractional inhibitory concentration index in presence of 1/2 x MIC ethambutol incubated for 14 days by MABA method", "conditions": "time 14 day", "in_short": "as §2"}, "[5]": {"test_system": "Mycobacterium tuberculosis", "assay": "Antitubercular activity against INH-resistant Mycobacterium tuberculosis Spec.800 harboring InhA promoter mutation assessed as fractional inhibitory concentration index in presence of 1/2 x MIC rifampicin incubated for 14 days by MABA method", "conditions": "time 14 day", "in_short": "as §2"}, "[6]": {"test_system": "Mycobacterium tuberculosis", "assay": "Antitubercular activity against INH-resistant Mycobacterium tuberculosis Spec.800 harboring InhA promoter mutation assessed as fractional inhibitory concentration index in presence of 1/2 x MIC isoniazid incubated for 14 days by MABA method", "conditions": "time 14 day", "in_short": "as §2"}, "[7]": {"test_system": "Mycobacterium tuberculosis", "assay": "Antitubercular activity against INH-resistant Mycobacterium tuberculosis Spec.800 harboring InhA promoter mutation assessed as fractional inhibitory concentration index in presence of 1/2 x MIC streptomycin incubated for 14 days by MABA method", "conditions": "time 14 day", "in_short": "as §2"}, "[8]": {"test_system": "Mycobacterium tuberculosis", "assay": "Antitubercular activity against INH-resistant Mycobacterium tuberculosis Spec.800 harboring InhA promoter mutation assessed as fractional inhibitory concentration index in presence of 1/2 x MIC ethambutol incubated for 14 days by MABA method", "conditions": "time 14 day", "in_short": "as §2"}, "[9]": {"test_system": "Mycobacterium tuberculosis", "assay": "Antitubercular activity against PAS/INH/EMB/RMP-resistant Mycobacterium tuberculosis Spec.210 assessed as reduction in bacterial growth incubated for 14 days in presence of 1/2 x MIC isoniazid by MABA method", "conditions": "Mycobacterium tuberculosis, 210, 336 h; time 14 day", "in_short": "(§3)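 Checkerboard-style combination in Middlebrook 7H9 broth with 10% OADC. The test derivative was varied from 1 to 1/32 of its MIC, and the reference drug was fixed at 1/2 its own MIC. Single-agent MICs were determined first by MABA. Samples of 4 ml received inoculum at 1 McFarland and were incubated 14 days at 37 °C. The endpoint was the lowest derivative concentration that inhibited growth.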"}, "[10]": {"test_system": "Mycobacterium tuberculosis", "assay": "Antitubercular activity against PAS/INH/EMB/RMP-resistant Mycobacterium tuberculosis Spec.210 assessed as reduction in bacterial growth incubated for 14 days in presence of 1/2 x MIC streptomycin by MABA method", "conditions": "Mycobacterium tuberculosis, 210, 336 h; time 14 day", "in_short": "as §3"}, "[11]": {"test_system": "Mycobacterium tuberculosis", "assay": "Antitubercular activity against PAS/INH/EMB/RMP-resistant Mycobacterium tuberculosis Spec.210 assessed as reduction in bacterial growth incubated for 14 days in presence of 1/2 x MIC ethambutol by MABA method", "conditions": "Mycobacterium tuberculosis, 210, 336 h; time 14 day", "in_short": "as §3"}, "[12]": {"test_system": "Mycobacterium tuberculosis", "assay": "Antitubercular activity against PAS/INH/EMB/RMP-resistant Mycobacterium tuberculosis Spec.210 assessed as rifampicin MIC incubated for 14 days in presence of rifampicin by MABA method", "conditions": "Mycobacterium tuberculosis, 210, 336 h; time 14 day", "in_short": "(§4)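 Combination assay in Middlebrook 7H9 broth with 10% OADC. The reference drug (INH, RMP, SM or EMB) was varied from 1 to 1/32 of its MIC, and the test derivative was fixed at 1/2 its own MIC. Single-agent MICs were determined first by MABA. Inoculum was 1 McFarland, with 14 days of incubation at 37 °C. The endpoint was the lowest reference-drug concentration that inhibited growth.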"}, "[13]": {"test_system": "Mycobacterium tuberculosis", "assay": "Antitubercular activity against PAS/INH/EMB/RMP-resistant Mycobacterium tuberculosis Spec.210 assessed as streptomycin MIC incubated for 14 days in presence of streptomycin by MABA method", "conditions": "Mycobacterium tuberculosis, 210, 336 h; time 14 day", "in_short": "as §4"}, "[14]": {"test_system": "Mycobacterium tuberculosis", "assay": "Antitubercular activity against INH-resistant Mycobacterium tuberculosis Spec.800 assessed as reduction in bacterial growth incubated for 14 days in presence of 1/2 x MIC isoniazid by MABA method", "conditions": "Mycobacterium tuberculosis, 800, 336 h; time 14 day", "in_short": "(§5)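 Checkerboard-type combination in Middlebrook 7H9 with 10% OADC. The test derivative at 1 to 1/32 of its MIC alone was mixed with the reference drug fixed at 1/2 its MIC. 4 ml samples were inoculated with McFarland 1 suspension and incubated 14 days at 37 °C. MIC is the lowest derivative concentration in combination that inhibited growth in liquid medium.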"}, "[15]": {"test_system": "Mycobacterium tuberculosis", "assay": "Antitubercular activity against INH-resistant Mycobacterium tuberculosis Spec.800 assessed as reduction in bacterial growth incubated for 14 days in presence of 1/2 x MIC streptomycin by MABA method", "conditions": "Mycobacterium tuberculosis, 800, 336 h; time 14 day", "in_short": "as §5"}, "[16]": {"test_system": "Mycobacterium tuberculosis", "assay": "Antitubercular activity against INH-resistant Mycobacterium tuberculosis Spec.800 assessed as isoniazid MIC incubated for 14 days in presence of isoniazid by MABA method", "conditions": "Mycobacterium tuberculosis, 800, 336 h; time 14 day", "in_short": "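In Middlebrook 7H9 with 10% OADC, the reference drug (INH, RMP, SM or EMB) at 1 to 1/32 of its MIC alone was mixed with the test derivative fixed at 1/2 its MIC. 4 ml samples were inoculated with McFarland 1 suspension and incubated 14 days at 37 °C. MIC is the lowest drug concentration in combination that inhibited growth.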"}, "[17]": {"test_system": "Mycobacterium tuberculosis", "assay": "Potency index, Ratio of rifampicin MIC to test compound MIC for antitubercular activity against PAS/INH/EMB/RMP-resistant Mycobacterium tuberculosis Spec.210 assessed as inhibition of microbial growth incubated for 1 week by MABA method", "conditions": "time 1 weeks"}, "[18]": {"test_system": "Mycobacterium tuberculosis", "assay": "Potency index, Ratio of ethambutol MIC to test compound MIC for antitubercular activity against PAS/INH/EMB/RMP-resistant Mycobacterium tuberculosis Spec.210 assessed as inhibition of microbial growth incubated for 1 week by MABA method", "conditions": "time 1 weeks"}, "[19]": {"test_system": "Mycobacterium tuberculosis", "assay": "Potency index, Ratio of isoniazid MIC to test compound MIC for antitubercular activity against PAS/INH/EMB/RMP-resistant Mycobacterium tuberculosis Spec.210 assessed as inhibition of microbial growth incubated for 1 week by MABA method", "conditions": "time 1 weeks"}, "[20]": {"test_system": "Mycobacterium tuberculosis", "assay": "Potency index, Ratio of streptomycin MIC to test compound MIC for antitubercular activity against PAS/INH/EMB/RMP-resistant Mycobacterium tuberculosis Spec.210 assessed as inhibition of microbial growth incubated for 1 week by MABA method", "conditions": "time 1 weeks"}, "[21]": {"test_system": "Mycobacterium tuberculosis", "assay": "Potentiation of streptomycin-induced antimycobacterial activity against INH-resistant Mycobacterium tuberculosis Spec.800 harboring InhA promoter mutation assessed as fold decrease in streptomycin MIC at 1/2X MIC incubated for 14 days in presence of streptomycin by MABA method", "conditions": "time 14 day", "in_short": "as §4"}}, "data": [{"compound": "COc1ccc(-n2nnnc2Nc2ccc(Br)cc2)cc1", "values": [{"measurement": "MIC", "setting": "[1]", "value": 2, "unit": "µg/mL"}, {"measurement": "MIC", "setting": "[2]", "value": 128, "unit": "µg/mL"}, {"measurement": "fractional inhibitory concentration index (FICI)", "setting": "[3]", "value": 0.625}, {"measurement": "fractional inhibitory concentration index (FICI)", "setting": "[4]", "value": 1.5}, {"measurement": "fractional inhibitory concentration index (FICI)", "setting": "[5]", "value": 1.125}, {"measurement": "fractional inhibitory concentration index (FICI)", "setting": "[6]", "value": 0.5}, {"measurement": "fractional inhibitory concentration index (FICI)", "setting": "[7]", "value": 0.375}, {"measurement": "fractional inhibitory concentration index (FICI)", "setting": "[8]", "value": 0.75}, {"measurement": "MIC", "setting": "[9]", "value": 0.25, "unit": "µg/mL"}, {"measurement": "MIC", "setting": "[10]", "value": 1, "unit": "µg/mL"}, {"measurement": "MIC", "setting": "[11]", "value": 2, "unit": "µg/mL"}, {"measurement": "MIC", "setting": "[12]", "value": 8, "unit": "µg/mL"}, {"measurement": "MIC", "setting": "[13]", "value": 8, "unit": "µg/mL"}, {"measurement": "MIC", "setting": "[14]", "value": 32, "unit": "µg/mL"}, {"measurement": "MIC", "setting": "[15]", "value": 16, "unit": "µg/mL"}, {"measurement": "MIC", "setting": "[16]", "value": 0.5, "unit": "µg/mL"}, {"measurement": "Ratio", "setting": "[17]", "value": 16}, {"measurement": "Ratio", "setting": "[18]", "value": 16}, {"measurement": "Ratio", "setting": "[19]", "value": 8}, {"measurement": "Ratio", "setting": "[20]", "value": 8}, {"measurement": "fold change (FC)", "setting": "[21]", "value": 4}]}, {"compound": "COc1ccc(-n2nnnc2Nc2cccc(Br)c2)cc1", "values": [{"measurement": "MIC", "setting": "[1]", "value": 2, "unit": "µg/mL"}, {"measurement": "MIC", "setting": "[2]", "value": 128, "unit": "µg/mL"}, {"measurement": "fractional inhibitory concentration index (FICI)", "setting": "[3]", "value": 1.125}, {"measurement": "fractional inhibitory concentration index (FICI)", "setting": "[4]", "value": 1.5}, {"measurement": "fractional inhibitory concentration index (FICI)", "setting": "[5]", "value": 0.75}, {"measurement": "fractional inhibitory concentration index (FICI)", "setting": "[6]", "value": 0.625}, {"measurement": "fractional inhibitory concentration index (FICI)", "setting": "[7]", "value": 0.56}, {"measurement": "fractional inhibitory concentration index (FICI)", "setting": "[8]", "value": 0.75}, {"measurement": "MIC", "setting": "[9]", "value": 0.25, "unit": "µg/mL"}, {"measurement": "MIC", "setting": "[10]", "value": 0.5, "unit": "µg/mL"}, {"measurement": "MIC", "setting": "[11]", "value": 2, "unit": "µg/mL"}, {"measurement": "MIC", "setting": "[12]", "value": 8, "unit": "µg/mL"}, {"measurement": "MIC", "setting": "[13]", "value": 16, "unit": "µg/mL"}, {"measurement": "MIC", "setting": "[14]", "value": 16, "unit": "µg/mL"}, {"measurement": "MIC", "setting": "[15]", "value": 8, "unit": "µg/mL"}, {"measurement": "MIC", "setting": "[16]", "value": 1, "unit": "µg/mL"}, {"measurement": "Ratio", "setting": "[17]", "value": 16}, {"measurement": "Ratio", "setting": "[18]", "value": 16}, {"measurement": "Ratio", "setting": "[19]", "value": 8}, {"measurement": "Ratio", "setting": "[20]", "value": 8}, {"measurement": "fold change (FC)", "setting": "[21]", "value": "<=4"}]}]}
